TRPML3 ag: human TRPML3 channel agonists, primary screen, cell-based, HEK293 TRPML3-YFP, Fluo-8 calcium fluorescence, 3 µM; Mucolipin-3 (Homo sapiens), Q8TDD5; 100% = the carbachol control signal; activation, % at 3 µM; actives 0.29% (n = 220,000);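 active means activation above its plate's cutoff, the mean activation of the plate's test wells plus 3 SD, cut at about 12% in these data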;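 further: 0% = DMSO only wells and 100% = carbachol wells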
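Test system: HEK293 cells stably carrying human TRPML3-YFP; Doses: single dose, 3 µM final nominal compound, 0.3% DMSO final; Schedule: dye loading 1 h 37 °C then 30 min ambient, 125 s read; Technique: Fluo-8 calcium fluorescence; Benchmarks: high control carbachol 87 µM, low control DMSO.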
V1R ag counter: agonists of human V1a receptor, primary screen, counter-screen for OXTR agonist project, fluorescence, CHO-V1R cells; Vasopressin V1a receptor (Homo sapiens), P37288; Fluo-8 calcium fluorescence, agonist mode; 0% DMSO, 100% 3 nM vasopressin; activation, % at 3 µM; actives 0.25% (n = 320,000); AID 2797, 2010;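 active means activation above the mean activation of all tested compounds plus 3 SD, per screening run, cut at about 20% in these data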;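 further: signal is peak over basal fluorescence ratio across a 100 second FLIPR read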
Target sequence (P37288 whole entry, looked up): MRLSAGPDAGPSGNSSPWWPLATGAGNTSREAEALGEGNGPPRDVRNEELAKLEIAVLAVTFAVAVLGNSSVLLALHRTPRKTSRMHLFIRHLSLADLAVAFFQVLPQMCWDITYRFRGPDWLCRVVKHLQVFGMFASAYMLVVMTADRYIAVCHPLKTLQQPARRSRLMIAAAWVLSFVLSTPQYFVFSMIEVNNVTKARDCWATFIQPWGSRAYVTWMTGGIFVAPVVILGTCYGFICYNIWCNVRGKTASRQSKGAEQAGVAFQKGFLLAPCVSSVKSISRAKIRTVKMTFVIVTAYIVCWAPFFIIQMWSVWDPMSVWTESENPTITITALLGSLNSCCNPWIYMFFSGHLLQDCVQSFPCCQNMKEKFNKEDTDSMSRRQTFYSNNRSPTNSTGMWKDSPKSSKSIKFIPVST
zfTRPN1 agonist: zebrafish TRPN1 channel agonists, primary screen, cell-based, HEK293, calcium fluorescence; transient receptor potential cation channel N1 (TRPN1/NompC), Danio rerio; HEK293 zebrafish TRPN1-YFP, Fluo-8 calcium fluorescence; 100% = response to 87 µM carbachol; activation, % at 3 µM; actives 0.18% (n = 220,000); AID 1424, 2008;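 active means activation above its plate's cutoff, the mean activation of test wells on that plate plus 3 SD, cut at about 19% in these data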;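 further: 0% = DMSO alone and 100% = 87 µM carbachol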
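Control set: carbachol 87 µM as high control, DMSO as low control; system: HEK293 stable line with zebrafish TRPN1-YFP; read-out: % activation versus carbachol response; detection: intracellular calcium fluorescence with Fluo-8; doses: single test compound dose, 3 µM nominal, 0.3% DMSO; schedule: dye 1 h 37 °C plus 30 min RT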
OXTR ag: human OXTR agonists, primary screen, fluorescence, CHO-OTR cells, Fluo-8 calcium; Oxytocin receptor (Homo sapiens), P30559; Fluo-8 calcium fluorescence; normalized: DMSO 0%, oxytocin 100%; activation, % at 3 µM; actives 0.32% (n = 320,000);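 active means activation above the mean of all tested compounds plus 3 SD, cutoff set per screening run, cut at about 20% in these data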;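 further: peak over basal fluorescence ratio from a 100 s FLIPR kinetic read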
OXTR potentiate: human OXTR potentiators, primary screen, fluorescence, CHO-OTR cells, Fluo-8 calcium; activation, % at 3 µM; actives 0.061% (n = 320,000); AID 2445, 2010; Fluo-8 calcium fluorescence, potentiator mode; 0% = oxytocin EC15, 100% = EC100; Oxytocin receptor (Homo sapiens), P30559;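 active means activation above that plate's cutoff, the mean activation of tested compounds plus 3 SD, cut at about 6.6% in these data, passing the limit was not always enough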;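 further: 100% uses oxytocin at 75 nM as the full agonist control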
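System: human OTR in CHO cells / Also added: sub-maximal oxytocin, roughly EC15 / Control set: EC15 oxytocin low, 75 nM oxytocin high / Schedule: 6 min compound pre-incubation at room temperature, 100 s kinetic read / Compound: single-point 3.0 µM / Replication: singlicate / Technique: Fluo-8 calcium dye fluorescence / Read-out basis: % activation of max/min ratio relative to oxytocin controls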
V1aR agonist cf: V1a receptor agonists, calcium signal, confirmation, Fluo-8 calcium fluorescence, CHO-V1R cells | shares compounds with V1R ag counter | agonist | activation, % at 3 µM | actives 20% (n = 180);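 active means average activation exceeds primary screen hit cutoff, cut at about 21% in these data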;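 further: peak over basal fluorescence ratio during a 100 s FLIPR read; 0% = DMSO only wells and 100% = 3 nM vasopressin wells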
OXTR counter: human OXTR agonists, counter-screen for V1R agonist project, fluorescence, CHO-OTR cells, triplicate; shares compounds with V1R ag counter; Fluo-8 calcium fluorescence; activation, % at 3 µM; actives 10% (n = 180); AID 434969, 2010;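 active means mean activation over three repeats above the cutoff from the earlier oxytocin receptor agonist screen, cut at about 20% in these data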;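 further: peak over minimum fluorescence ratio within a 100 second FLIPR read; 0% = DMSO only wells and 100% = oxytocin high control wells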
The depositor's hits bear a star; nt = no result given; ! = a repeat was not active. The list is not random: actives were taken first. Their share in the collection is about 0.58%.

SMILES	TRPML3 ag	V1R ag counter	zfTRPN1 agonist	OXTR ag	OXTR potentiate	V1aR agonist cf	OXTR counter
CCOc1ccc(S(=O)(=O)N2CCC(C(=O)NCc3ccncc3)CC2)cc1Cl	nt	1.1	nt	-1.2	-8.4	nt	nt
COc1ccc(/C=C2/C(=O)C(C)(C(C)C)CCC2C)cc1 (stereo unspecified)	nt	20.3*	nt	-1.4	-15.5	0.2	-1.1
Cc1cccc(NC(=O)C2(c3ccccc3)CCOCC2)c1	0.6	-1.1	-0.5	-1.7	-4.9	nt	nt
N#CCCN(CCC#N)C(=O)C1c2ccccc2Oc2ccccc21	nt	26.2*	nt	12.2	-5.5	0.9	0.7
COc1ccccc1NC(=O)CCCN1C(=O)C(c2ccccc2)Oc2cccnc21 (stereo unspecified)	nt	13.5	nt	0.8	-4.8	nt	nt
CCCCCCCCCCOC(=O)Cn1c(COc2ccc(OC)cc2)[n+](C)c2ccccc21	nt	29.7*	nt	22.1*!	-15.0	-0.4	7.9
CCc1nc2ccccc2c(C(=O)Nc2cccc(C)c2)c1C	nt	-0.9	nt	-0.8	-3.5	nt	nt
CCn1c(SCC(=O)Nc2nccs2)nnc1-c1cccnc1	nt	0.3	nt	0.3	-5.5	nt	nt

Screens from PubChem BioAssay.
